Key:
K562 = experiment: Cytotoxicity against human K562 cells after 48 hrs by SRB assay; type: functional; details: K562, 48 h; for CC50: read-out: LC50 (the source's name)
How it was run: (§1)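 Cells grown in RPMI 1640 with 10% FBS and penicillin/streptomycin at 37 °C and 5% CO₂, trypsinized, then seeded at 5 × 10³/well. After 18 h drug-free attachment, samples in DMSO/EtOH/PBS (0.5:0.5:99) were added for 48 h continuous exposure. Cells were fixed with cold TCA (1 h, 4 °C) and stained with SRB (10 min). Tris-solubilized stain read at 490 nm. Triplicate wells, mean ± SD; GI₅₀ derived.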

LNCaP = experiment: Cytotoxicity against human LNcaP cells after 48 hrs by SRB assay; type: functional; details: for CC50: read-out: LC50 (the source's name); how it was run: as §1
LoVo [1] = experiment: Cytotoxicity against human doxorubicin resistant LoVo cells after 48 hrs by SRB assay; type: functional; details: for CC50: read-out: LC50 (the source's name); how it was run: as §1
[2] = Cytotoxicity against human IGROV cells after 48 hrs by SRB assay; type: functional; details: for CC50: read-out: LC50 (the source's name); how it was run: as §1
HT-29 = experiment: Cytotoxicity against human HT29 cells after 48 hrs by SRB assay; type: functional, cell-based; details: Homo sapiens, HT-29, 48 h; read-out: LC50 (the source's name); how it was run: as §1
A549 = experiment: Cytotoxicity against human A549 cells after 48 hrs by SRB assay; type: functional, cell-based; details: Homo sapiens, A549, 48 h; how it was run: as §1
[3] = Cytotoxicity against human HeLa-APL cells after 48 hrs by SRB assay; type: functional; how it was run: as §1
PANC-1 = experiment: Cytotoxicity against human PANC1 cells after 48 hrs by SRB assay; type: functional; details: PANC-1, 48 h; for CC50: read-out: LC50 (the source's name); how it was run: as §1
[4] = Cytotoxicity against human IGROV-ET cells after 48 hrs by SRB assay; type: functional; details: for CC50: read-out: LC50 (the source's name); how it was run: as §1
SK-BR-3 = experiment: Cytotoxicity against human SKBR3 cells after 48 hrs by SRB assay; type: functional; details: SK-BR-3, 48 h; for GI50: read-out: GI50; for CC50: read-out: LC50 (the source's name); how it was run: as §1
LoVo [5] = experiment: Cytotoxicity against human LoVo cells after 48 hrs by SRB assay; type: functional; details: for CC50: read-out: LC50 (the source's name)
HeLa = experiment: Cytotoxicity against human HeLa cells after 48 hrs by SRB assay; type: functional; details: for CC50: read-out: LC50 (the source's name); how it was run: as §1
DU-145 = experiment: Cytotoxicity against human DU145 cells after 48 hrs by SRB assay; type: functional, cell-based; details: Homo sapiens, DU-145, 48 h; for CC50: read-out: LC50 (the source's name); how it was run: as §1
SK-MEL-28 = experiment: Cytotoxicity against human SK-MEL-28 cells after 48 hrs by SRB assay; type: functional, cell-based; details: Homo sapiens, SK-MEL-28, 48 h; for CC50: read-out: LC50 (the source's name); how it was run: as §1

| SMILES | CC50 (K562) [nM] | CC50 (LNCaP) [nM] | GI50 (LoVo [1]) [nM] | TGI (LoVo [1]) [nM] | CC50 (LoVo [1]) [nM] | CC50 [2] [nM] | CC50 (HT-29) [nM] | LC50 (A549) [nM] | LC50 (concentration giving 50% net cell kill) [3] [nM] | CC50 (PANC-1) [nM] | CC50 [4] [nM] | TGI (SK-BR-3) [nM] | GI50 (SK-BR-3) [nM] | CC50 (SK-BR-3) [nM] | GI50 (LoVo [5]) [nM] | TGI (LoVo [5]) [nM] | CC50 (LoVo [5]) [nM] | CC50 (HeLa) [nM] | CC50 (DU-145) [nM] | CC50 (SK-MEL-28) [nM] | further results |
| --- | --- | --- | --- | --- | --- | --- | --- | --- | --- | --- | --- | --- | --- | --- | --- | --- | --- | --- | --- | --- | --- |
| C/C=C1\NC(=O)[C@H](Cc2ccccc2)NC(=O)[C@@H](C(C)C)NC(=O)[C@@H]([C@H](C)CC)NC(=O)[C@H](NC(=O)[C@H](NC(=O)[C@H](CCCN)NC(=O)[C@H]2CCCN2C(=O)[C@H](NC(=O)[C@@H](NC(=O)[C@H](Cc2ccccc2)NC(=O)[C@H](NC(=O)CCCC(C)C)C(C)C)C(C)C)C(C)C)[C@H](C)CC)[C@H](C)OC(=O)[C@H](C(C)C)NC1=O | 1150 | 777 | 380 | 456 | 252 | 478 | 68.3 | 1330 | 282 | 1720 | 518 | 351 | 303 | 352 | 332 | 296 | 210 | 352 | 321 | 158 | GI50 (K562): 23.2 nM; TGI (K562): 106 nM; GI50 (LNCaP): 61.7 nM; TGI (LNCaP): 132 nM; GI50 [2]: 103 nM; GI50 ([2]; read-out: GI50): 175 nM; TGI (A549): 71.4 nM; GI50 (A549; read-out: GI50): 69.4 nM; GI50 [3]: 145 nM; TGI [3]: 142 nM; GI50 (PANC-1): 142 nM; TGI (PANC-1): 304 nM; GI50 [4]: 197 nM; GI50 ([4]; read-out: GI50): 245 nM; GI50 (HeLa): 128 nM; TGI (HeLa): 137 nM; GI50 (DU-145): 166 nM; GI50 (DU-145; read-out: GI50): 191 nM; GI50 (SK-MEL-28): 146 nM; GI50 (SK-MEL-28; read-out: GI50): 152 nM |
| C/C=C1\NC(=O)[C@H](Cc2ccccc2)NC(=O)[C@@H](C(C)C)NC(=O)[C@@H]([C@H](C)CC)NC(=O)[C@H](NC(=O)[C@H](NC(=O)[C@H](CCCN)NC(=O)[C@H]2CCCN2C(=O)[C@H](NC(=O)[C@@H](NC(=O)[C@@H](NC(=O)[C@H](NC(=O)CCCCC(C)=O)C(C)C)[C@@H](C)O)C(C)C)C(C)C)[C@H](C)CC)[C@H](C)OC(=O)[C@H](C(C)C)NC1=O | 1910 | 1390 | 5050 | 7660 | 3710 | 851 | 2350 | 1810 | 1440 | 2290 | 638 | 6310 | 7270 | 1050 | 8590 | 8100 | 3900 | 1370 | 1670 | 1840 | – |
| C/C=C1\NC(=O)[C@H](Cc2ccccc2)NC(=O)[C@@H](C(C)C)NC(=O)[C@@H]([C@H](C)CC)NC(=O)[C@H](NC(=O)[C@H](NC(=O)[C@H](CCCN)NC(=O)[C@H]2CCCN2C(=O)[C@H](NC(=O)[C@H](CCC(=O)O)NC(=O)[C@@H](NC(=O)[C@H](NC(=O)CCCC(C)C)C(C)C)[C@@H](C)O)C(C)C)[C@H](C)CC)[C@H](C)OC(=O)[C@H](C(C)C)NC1=O | 1890 | 1370 | – | – | 3670 | 842 | 2330 | 1790 | 1420 | 2270 | 632 | – | – | 1040 | – | – | 3860 | 1350 | 1660 | 1820 | – |

— ChEMBL document CHEMBL1156597, “Structure-activity relationship of kahalalide F synthetic analogues” (J Med Chem, 2008)
